Data: ChEMBL document CHEMBL1212918, “Computer-aided optimization of phosphinic inhibitors of bacterial ureases” (J Med Chem, 2010)

Key:
[1] = Inhibition of Proteus vulgaris CCM 1956 urease by berthelot colorimetric assay
How it was run: (§1)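 Urease partially purified from the cells of each strain, which were grown aerobically at 37 °C in yeast extract/urea/1 mM NiCl2 medium at pH 9.0. Purification used anion exchange followed by phenyl-Sepharose. Enzyme incubated at 30 °C in 3 mM phosphate pH 7.0 with increasing inhibitor concentrations and urea 10–100 mM. Activity read by modified Berthelot colorimetry. IC50 and Ki were derived by equation fitting.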

[2] = Inhibition of Bacillus pasteurii CCM 2056 urease by berthelot colorimetric assay; design: species or system Sporosarcina pasteurii; how it was run: as §1
[3] = Inhibition of Klebsiella aerogenes urease

Row | Ki [3] [µM] | Structure (SMILES) | Ki [1] [µM] | IC50 [2] [µM] | Ki [2] [µM] | IC50 [1] [µM]
1 |  | CP(=O)(O)CNC(=O)CN | 30 |  |  | 
2 |  | CN(C)CC(=O)NCP(=O)(O)CO | 0.43 | 2.15 | 1.15 | 0.86
3 |  | NCP(=O)(O)CO [AMINOMETHYL(HYDROXYMETHYL)PHOSPHINIC ACID] | 27.5 | 423 | 95 | 47.7
4 |  | CNCC(=O)NCP(=O)(O)CO | 16.2 | 25.4 | 10.6 | 20.6
5 |  | CNCP(C)(=O)O [METHYL((METHYLAMINO)METHYL)PHOSPHINIC ACID] | 27 |  |  | 
6 |  | O=C(NCP(O)(=S)CO)OCc1ccccc1 (stereo not drawn) | 143 | 1420 | 428 | 976
7 |  | O=C(NCP(=O)(O)CO)c1ccccc1 [BENZOYLAMINOMETHYL(HYDROXYMETHYL)PHOSPHINIC ACID] | 9.2 | 69 | 31.9 | 28
8 |  | CN(C)CP(=O)(O)CO [(DIMETHYLAMINO)METHYL(HYDROXYMETHYL)PHOSPHINIC ACID] | 3.1 | 67.6 | 5 | 17.2
9 |  | O=C(CNC(=O)OCc1ccccc1)NCP(=O)(O)CO | 1.96 | 5 | 1.35 | 3.6
10 |  | O=C(NCP(=O)(O)CO)OCc1ccccc1 | 41.9 | 889 | 376 | 377
11 |  | CNCP(=O)(O)CO [HYDROXYMETHYL((METHYLAMINO)METHYL)PHOSPHINIC ACID] | 0.36 | 1.59 | 0.43 | 0.96
12 |  | NCC(=O)NCP(=O)(O)CO | 7.3 | 85 | 30.5 | 14.9
13 | 2.6 | CC(=O)NO [ACETOHYDROXAMIC ACID] |  |  |  | 
